Results from ChEMBL document CHEMBL3045743, “Synthesis and herbicidal activity of isoindoline-1,3-dione substituted benzoxazinone derivatives containing a carboxylic ester group” (J Agric Food Chem, 2009).

Experiments:
Assay type in all cases: functional
[1] = test system: Setaria viridis; assay: Post-emergence herbicidal activity against Setaria viridis (green foxtail) assessed as growth inhibition at 75 g.a.i./ha applied at one-leaf stage measured after 15 days; conditions: 360 h, read-out: GI
How it was run: (§1)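 Pot-grown weeds sown 5 mm deep in greenhouse clay soil (pH 6.5, 1.7% organic matter, CEC 12.9 cmol/kg) at 22-25 °C. Stock diluted with water and sprayed post-emergence: dicots at 2-leaf stage, monocots at 1-leaf stage. Untreated and DMF solvent controls were included. % growth inhibition was scored visually versus untreated controls after 15 days. Triplicates averaged.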

[2] = test system: Amaranthus; assay: Pre-emergence herbicidal activity against Amaranthus ascendens assessed as growth inhibition at 75 g.a.i./ha applied 24 hr after seeds were sown measured after 15 days; conditions: read-out: GI
How it was run: (§2)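 Weeds sown 5 mm deep in pots of greenhouse clay soil (pH 6.5, 37.5% clay, CEC 12.9 cmol/kg) and grown at 22-25 °C. Water-diluted formulation was applied pre-emergence 24 h after sowing. Untreated and DMF solvent controls were included. Growth inhibition was visually rated in % against untreated controls after 15 days, as the mean of triplicates.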

[3] = test system: Abutilon theophrasti; assay: Pre-emergence herbicidal activity against Abutilon theophrasti (velvetleaf) assessed as growth inhibition at 75 g.a.i./ha applied 24 hr after seeds were sown measured after 15 days; conditions: read-out: GI; how it was run: as §2
[4] = test system: Echinochloa crus-galli; assay: Pre-emergence herbicidal activity against Echinochloa crus-galli (barnyard grass) assessed as growth inhibition at 75 g.a.i./ha applied 24 hr after seeds were sown measured after 15 days; conditions: read-out: GI; how it was run: as §2
[5] = test system: Abutilon theophrasti; assay: Post-emergence herbicidal activity against Abutilon theophrasti (velvetleaf) assessed as growth inhibition at 75 g.a.i./ha applied at two-leaf stage measured after 15 days; conditions: 360 h, read-out: GI; how it was run: as §1
[6] = test system: Echinochloa crus-galli; assay: Post-emergence herbicidal activity against Echinochloa crus-galli (barnyard grass) assessed as growth inhibition at 75 g.a.i./ha applied at one-leaf stage measured after 15 days; conditions: 360 h, read-out: GI; how it was run: as §1
[7] = test system: Digitaria sanguinalis; assay: Pre-emergence herbicidal activity against Digitaria sanguinalis (hairy crabgrass) assessed as growth inhibition at 75 g.a.i./ha applied 24 hr after seeds were sown measured after 15 days; conditions: read-out: GI; how it was run: as §2
[8] = test system: Amaranthus; assay: Post-emergence herbicidal activity against Amaranthus ascendens assessed as growth inhibition at 75 g.a.i./ha applied at two-leaf stage measured after 15 days; conditions: 360 h, read-out: GI; how it was run: as §1
[9] = test system: Chenopodium album; assay: Pre-emergence herbicidal activity against Chenopodium album assessed as growth inhibition at 75 g.a.i./ha applied 24 hr after seeds were sown measured after 15 days; conditions: read-out: GI; how it was run: as §2
[10] = test system: Chenopodium album; assay: Post-emergence herbicidal activity against Chenopodium album assessed as growth inhibition at 75 g.a.i./ha applied at two-leaf stage measured after 15 days; conditions: 360 h, read-out: GI; how it was run: as §1
[11] = test system: Setaria viridis; assay: Pre-emergence herbicidal activity against Setaria viridis (green foxtail) assessed as growth inhibition at 75 g.a.i./ha applied 24 hr after seeds were sown measured after 15 days; conditions: read-out: GI
How it was run: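 Preliminary pre-emergence screen at a single rate of 75 g a.i./ha. Stock diluted with water and sprayed on greenhouse pots 24 h after seeds were sown 5 mm deep in clay soil (pH 6.5, 1.7% organic matter); grown at 22-25 °C. Untreated and DMF solvent controls included; triplicate. Visual % growth inhibition vs untreated after 15 days, averaged and banded (>80% top band).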

[12] = test system: Digitaria sanguinalis; assay: Post-emergence herbicidal activity against Digitaria sanguinalis (hairy crabgrass) assessed as growth inhibition at 75 g.a.i./ha applied at one-leaf stage measured after 15 days; conditions: 360 h, read-out: GI; how it was run: as §1

Row | Compound | inhibition of growth at 75 g/ha [1] [%] | inhibition of growth at 75 g/ha [2] [%] | inhibition of growth at 75 g/ha [3] [%] | inhibition of growth at 75 g/ha [4] [%] | inhibition of growth at 75 g/ha [5] [%] | inhibition of growth at 75 g/ha [6] [%] | inhibition of growth at 75 g/ha [7] [%] | inhibition of growth at 75 g/ha [8] [%] | inhibition of growth at 75 g/ha [9] [%] | inhibition of growth at 75 g/ha [10] [%] | inhibition of growth at 75 g/ha [11] [%] | inhibition of growth at 75 g/ha [12] [%]
1 | CCOC(=O)C(C)N1C(=O)COc2cc(F)c(N3C(=O)c4ccc(C)cc4C3=O)cc21 (centres undefined) | < 50 | < 50 | < 50 | < 50 | > 80 | < 50 | < 50 | < 50 | 50 | < 50 | < 50 | < 50
2 | COC(=O)C(C)N1C(=O)COc2cc(F)c(N3C(=O)c4ccccc4C3=O)cc21 (centres undefined) | 50 | < 50 | < 50 | < 50 | > 80 | 50 | < 50 | > 80 | < 50 | > 80 | < 50 | 50
3 | CCOC(=O)CN1C(=O)COc2cc(F)c(N3C(=O)c4cc(Cl)c(Cl)cc4C3=O)cc21 | < 50 | < 50 | < 50 | < 50 | 50 | < 50 | < 50 | 50 | < 50 | 50 | < 50 | < 50
4 | CCOC(=O)C(c1ccccc1)N1C(=O)COc2cc(F)c(N3C(=O)C4=C(CCCC4)C3=O)cc21 (centres undefined) | > 80 | > 80 | 50 | < 50 | > 80 | 50 | 50 | > 80 | > 80 | > 80 | 50 | > 80
5 | C#CCN1C(=O)COc2cc(F)c(N3C(=O)c4ccc(F)cc4C3=O)cc21 | > 80 | > 80 | > 80 | > 80 | > 80 | > 80 | > 80 | > 80 | > 80 | > 80 | > 80 | > 80
6 | CCOC(=O)CN1C(=O)COc2cc(N3C(=O)c4ccccc4C3=O)c(F)cc21 | < 50 | < 50 | < 50 | < 50 | < 50 | < 50 | < 50 | < 50 | < 50 | < 50 | < 50 | < 50
7 | CCOC(=O)C(C)(C)N1C(=O)C(C)Oc2cc(F)c(N3C(=O)C4=C(CCCC4)C3=O)cc21 (centres undefined) | 50 | 50 | < 50 | < 50 | > 80 | 50 | < 50 | > 80 | < 50 | > 80 | < 50 | 50
